Data taken from ChEMBL document CHEMBL5137129, “Anti-HIV Macrocyclic Daphnane Orthoesters with an Unusual Macrocyclic Ring from Edgeworthia chrysantha” (J Nat Prod, 2022).

Legend:
MT4 = assay: Cytotoxicity against human MT4 cells assessed as inhibition of cell growth by measuring ATP by CellTiter-Glo luminescent cell viability assay; format: toxicity, cell-based
Procedure, shortened: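 MT4 cells were cultured in parallel with the anti-HIV-1 cultures (NL4-3, MOI 0.001, 4 days, medium with compound refreshed at 48 h). Viability was read as ATP of metabolically active cells by CellTiter-Glo luminescence. Dose-response curves came from three independent experiments.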

[1] = test system: Human immunodeficiency virus 1; assay: Anti-HIV activity against Human immunodeficiency virus 1 […] infected in human MT4 cells assessed as inhibition of viral infection measured after 4 days by serial dilution based p24 ELISA analysis; format: functional, organism-based; conditions: Human immunodeficiency virus 1, MT4, 96 h
Procedure, shortened: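 HIV-1 NL4-3 at MOI 0.001 infected MT4 cells with compounds present at various concentrations (4-fold serial dilutions across the inhibitory phase). Fresh compound-containing medium was added 48 h post-infection. Replication was read by p24 ELISA at 4 days post-infection. Dose-response curves came from three independent experiments.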

SMILES	IC50 (MT4) [nM]	EC50 [1] [nM]
C=C(C)[C@]12C[C@@H](COC(=O)c3ccccc3)[C@@]34OC5(O[C@@H]1[C@@H]3[C@@H]1O[C@]1(CO)[C@@H](O)[C@@]1(O)[C@H]4[C@H]([C@H](C)[C@@H]1OC(=O)c1ccccc1)[C@H](C)CCCCCC[C@H]5O)O2	> 32	–
C=C(C)[C@@]12OC34CCC/C=C\CCCC[C@H](CCC)[C@@H]5[C@@H]6[C@]7(O[C@]5(C)OC7=O)[C@H](O)[C@@]5(CO)O[C@H]5[C@@H]([C@H]1O3)[C@]6(O4)[C@H](COC(=O)c1ccccc1)[C@H]2OC(C)=O	> 32	> 32
C=C(C)[C@@]12OC34CCC/C=C\CCCC[C@H](CCC)[C@@H]5[C@@H]6[C@]7(O[C@]5(C)OC7=O)[C@H](O)[C@@]5(CO)O[C@H]5[C@@H]([C@H]1O3)[C@]6(O4)[C@H](C)[C@H]2OC(C)=O	> 32	> 32
C=C(C)[C@@]12OC34CCC/C=C\CCCC[C@H](CCC)[C@@H]5[C@@H]6[C@]7(O[C@]5(C)OC7=O)[C@H](O)[C@@]5(CO)O[C@H]5[C@@H]([C@H]1O3)[C@]6(O4)[C@H](COC(=O)C(C)C)[C@H]2OC(C)=O	> 32	29.3
C=C(C)[C@@]12OC34CCC/C=C\CCCC[C@H](CCC)[C@H]5[C@H](C)C(=O)[C@@]6(O)[C@H](O)[C@@]7(CO)O[C@H]7[C@@H]([C@H]1O3)[C@](O4)([C@H](C)[C@H]2OC(C)=O)[C@H]56	> 32	8.4
C=C(C)[C@@]12OC34CCC/C=C\CCCC[C@H](CCC)[C@H]5[C@H](C)C(=O)[C@@]6(O)[C@H](O)[C@@]7(CO)O[C@H]7[C@@H]([C@H]1O3)[C@](O4)([C@H](COC(=O)C(C)C)[C@H]2OC(C)=O)[C@H]56	21.3	2.9
